Measurements taken from PMC9884082 (Journal of Medicinal Chemistry, 2023).

Experiments:
HT-29 monolayer culture = experiment: Cell proliferation; assay type: cell-based, human; settings: MTT, 60-72 h
In short: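 HT-29 cells kept as monolayers in DMEM:F-12 with 10% FBS and 1% penicillin/streptomycin, passaged before 70% confluence. About 2.5 × 10³ cells/well were incubated overnight (37 °C, 5% CO₂), then exposed to test compound for 60–72 h. MTT (5 mg/mL stock in PBS) was added for 2–3 h and crystals dissolved in DMSO. A590 was read and growth expressed as percent of vehicle; ≥3 replicates.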

[1] = Preliminary half-life experiments; assay type: in vivo; settings: data not shown
[2] = Mouse tail bleeding study; assay type: in vivo, wild-type ICR mice; settings: IV; NSGMs 1–100 mg/kg, enoxaparin 224 μg/kg
[3] = system: pooled normal human plasma; experiment: Human plasma clotting time; assay type: biochemical; settings: ∼34 to ∼68 s
In short: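 APTT was run in a fibrometer by one-stage recalcification. Test compound was mixed with citrated pooled normal human plasma and prewarmed APTT reagent (ellagic acid). After 4 min at 37 °C, clotting was started with prewarmed 25 mM CaCl₂ and time to clot recorded. A quadratic trend line fitted to the data gave the concentration doubling clotting time.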

[4] = system: CD133+/CXCR4+ (Dual Hi) HT-29 xenografts; experiment: Dual Hi HT-29 xenograft after FUOX enrichment, IP G5C or FUOX; assay type: in vivo, NCr nude mice; settings: G5C 100 mg/kg IP; FUOX IP weekly
In short: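 1 × 10⁵ FACS-sorted CD133⁺/CXCR4⁺ HT-29 cells were injected subcutaneously into NCr nude mice. Palpable tumors were enriched in vivo with 25 mg/kg 5-fluorouracil plus 2 mg/kg oxaliplatin IP weekly for 3 weeks. Mice were then randomized to vehicle, the same regimen continued, or test compound 100 mg/kg IP three times/week (14 doses). Tumors (n = 2/group) were dissociated into single cells and 1–3° spheroids (50–150 μm) counted in low-adhesion EGF/FGF stem cell medium.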

SMILES: CC(C)CCC[C@@H](C)[C@H]1CC[C@H]2[C@@H]3CC=C4C[C@@H](OCCCCCOc5cc(-c6oc7cc(OS(=O)(=O)[O-])cc(OCCCOc8cc(OS(=O)(=O)[O-])cc9oc(-c%10ccc(OS(=O)(=O)[O-])c(OS(=O)(=O)[O-])c%10)c(OS(=O)(=O)[O-])c(=O)c89)c7c(=O)c6OS(=O)(=O)[O-])ccc5OS(=O)(=O)[O-])CC[C@]4(C)[C@H]3CC[C@]12C.[Na+].[Na+].[Na+].[Na+].[Na+].[Na+].[Na+] [G5C, Sodium 4-(5-(3-((2-(3-((5-(((8S,9S,10R,13R,14S,17R)-10,13-Dimethyl-17-((R)-6-methylheptan-2-yl)-2,3,4,7,8,9,10,11,12,13,14,15,16,17-tetradecahydro-1H-cyclopenta[a]phenanthren-3-yl)oxy)pentyl)oxy)-4-(sulfonatooxy)phenyl)-4-oxo-3,7-bis(sulfonatooxy)-4H-chromen-5-yl)oxy)propoxy)-4-oxo-3,7-bis(sulfonatooxy)-4H-chromen-2-yl)-1,2-phenylene Bis(sulfate)]
- cytotoxicity under monolayer conditions (HT-29 monolayer culture): essentially benign toward monolayer cancer cell culture even at ∼400 μM
- increase in half-life over G2.2 [1]: ~50%
- blood loss, tail bleeding [2]: did not exhibit much tail bleeding phenotype
- concentration required for 2-fold increase in APTT [3]: ~200 µM
- ex vivo 3° spheroid growth from xenograft cells [4]: maintain inhibition
